According to ChEMBL document CHEMBL3994627, “Positional isomers of bispyridine benzene derivatives induce efficacy changes on mGlu5 negative allosteric modulation” (Eur J Med Chem, 2017):

Assays:
[1] = target: Metabotropic glutamate receptor 5 (Rattus norvegicus) (UniProt P31424); assay: Negative allosteric modulation of rat N-terminal HA-tagged mGlu5 receptor expressed in HEK293 cells co-expressing N-terminal HA-tagged EAAC1 assessed as inhibition of quisqualate-induced inositol phosphate accumulation by measuring difference in efficacy between dark condition and violet light illumination after 30 mins by HTRF assay; type: functional, cell-based; set-up: scale not given: the % may be the effect or the level left
How it was run: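 Quisqualate (100 nM) and compound were applied for 30 min at 37°C to HEK293 cells expressing rat HA-mGlu5 and EAAC1. Wells sat over an LED plate 2–3 cm away: foil-covered wells stayed dark, the rest got continuous 380 nm light. Cells were washed once before lysis, then IP-One HTRF was read. Value is the efficacy difference (%), dark minus violet.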

[2] = target: Metabotropic glutamate receptor 5 (Rattus norvegicus) (UniProt P31424); assay: Negative allosteric modulation of rat N-terminal HA-tagged mGlu5 receptor expressed in HEK293 cells co-expressing N-terminal HA-tagged EAAC1 assessed as inhibition of quisqualate-induced inositol phosphate accumulation after 30 mins by HTRF assay relative to fenobam; type: functional, cell-based
How it was run: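 Dose-response was run in HEK293 cells expressing rat HA-mGlu5 and EAAC1, under 100 nM quisqualate with compound for 30 min at 37°C, in dark conditions. IP-One HTRF read-out. Efficacy was taken from the bottom of the dose-response curve and normalised between 0% and 100% of the fenobam response.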

[3] = target: Metabotropic glutamate receptor 5 (Rattus norvegicus) (UniProt P31424); assay: Ratio of IC50 for negative allosteric modulation of rat N-terminal HA-tagged mGlu5 receptor expressed in HEK293 cells under dark condition to IC50 for negative allosteric modulation of rat N-terminal HA-tagged mGlu5 receptor expressed in HEK293 cells under violet light illumination; type: cell-based
How it was run: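 HEK293 cells expressing rat HA-mGlu5 and EAAC1 were stimulated with 100 nM quisqualate plus compound for 30 min at 37°C. Part of each plate was kept dark under foil; the rest was lit continuously at 380 nm from an LED plate. After a single wash, IP was measured by HTRF. Value is IC50 (dark) divided by IC50 (violet). Curves used ≥3 independent replicates.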

[4] = target: Metabotropic glutamate receptor 5 (Rattus norvegicus, UniProt P31424); assay: Negative allosteric modulation of rat N-terminal HA-tagged mGlu5 receptor expressed in HEK293 cells co-expressing N-terminal HA-tagged EAAC1 assessed as inhibition of quisqualate-induced inositol phosphate accumulation after 30 mins by HTRF assay; type: functional, cell-based
How it was run: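 Rat mGlu5 (N-terminal HA tag) and EAAC1 were co-transfected into HEK293 cells by electroporation and seeded at 1.5 × 10^5 cells/well. Medium was changed to glutamate-free DMEM at least 4 h before the run. Next day, cells got 100 nM quisqualate plus compound for 30 min at 37°C, 5% CO2, then were washed once. IP accumulation was read by IP-One HTRF. Dose-response used ≥3 independent replicates.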

[5] = target: Metabotropic glutamate receptor 5 (Homo sapiens, UniProt P41594); assay: Negative allosteric modulation of mGlu5 receptor (unknown origin)
Chain of Metabotropic glutamate receptor 5 (Homo sapiens, UniProt P41594) (P41594 whole entry): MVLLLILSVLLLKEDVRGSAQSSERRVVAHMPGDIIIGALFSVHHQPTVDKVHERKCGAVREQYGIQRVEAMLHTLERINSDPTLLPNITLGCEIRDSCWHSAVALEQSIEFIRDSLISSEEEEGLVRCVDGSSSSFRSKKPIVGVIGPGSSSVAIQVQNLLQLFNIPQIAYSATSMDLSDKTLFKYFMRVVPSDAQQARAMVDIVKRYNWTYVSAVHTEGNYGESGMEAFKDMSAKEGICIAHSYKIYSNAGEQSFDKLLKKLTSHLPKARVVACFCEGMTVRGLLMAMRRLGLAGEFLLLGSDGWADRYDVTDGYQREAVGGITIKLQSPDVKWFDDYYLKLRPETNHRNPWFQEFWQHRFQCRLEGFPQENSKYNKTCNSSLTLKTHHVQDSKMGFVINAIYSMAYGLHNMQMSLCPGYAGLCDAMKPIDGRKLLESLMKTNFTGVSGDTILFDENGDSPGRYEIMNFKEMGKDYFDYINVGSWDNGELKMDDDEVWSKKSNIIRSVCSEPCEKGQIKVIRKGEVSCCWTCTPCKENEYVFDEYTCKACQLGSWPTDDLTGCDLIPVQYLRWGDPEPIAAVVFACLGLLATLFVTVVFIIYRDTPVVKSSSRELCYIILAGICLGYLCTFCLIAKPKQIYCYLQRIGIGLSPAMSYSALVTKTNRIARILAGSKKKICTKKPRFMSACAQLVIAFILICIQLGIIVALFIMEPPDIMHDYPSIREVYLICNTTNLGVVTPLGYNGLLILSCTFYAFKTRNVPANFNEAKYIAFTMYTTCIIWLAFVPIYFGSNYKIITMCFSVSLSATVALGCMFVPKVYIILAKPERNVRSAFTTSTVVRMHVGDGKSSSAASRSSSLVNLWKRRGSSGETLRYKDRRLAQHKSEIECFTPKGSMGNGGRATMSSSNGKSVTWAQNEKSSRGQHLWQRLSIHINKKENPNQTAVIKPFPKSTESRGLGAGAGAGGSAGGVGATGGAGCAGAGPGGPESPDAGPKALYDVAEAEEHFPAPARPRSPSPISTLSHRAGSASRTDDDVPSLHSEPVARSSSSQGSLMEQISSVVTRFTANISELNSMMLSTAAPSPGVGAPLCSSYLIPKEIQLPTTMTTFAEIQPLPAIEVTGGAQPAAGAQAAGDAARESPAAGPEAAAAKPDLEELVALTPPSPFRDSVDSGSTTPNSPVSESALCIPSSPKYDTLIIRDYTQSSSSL

Chain of Metabotropic glutamate receptor 5 (Rattus norvegicus, UniProt P31424) (P31424 whole entry): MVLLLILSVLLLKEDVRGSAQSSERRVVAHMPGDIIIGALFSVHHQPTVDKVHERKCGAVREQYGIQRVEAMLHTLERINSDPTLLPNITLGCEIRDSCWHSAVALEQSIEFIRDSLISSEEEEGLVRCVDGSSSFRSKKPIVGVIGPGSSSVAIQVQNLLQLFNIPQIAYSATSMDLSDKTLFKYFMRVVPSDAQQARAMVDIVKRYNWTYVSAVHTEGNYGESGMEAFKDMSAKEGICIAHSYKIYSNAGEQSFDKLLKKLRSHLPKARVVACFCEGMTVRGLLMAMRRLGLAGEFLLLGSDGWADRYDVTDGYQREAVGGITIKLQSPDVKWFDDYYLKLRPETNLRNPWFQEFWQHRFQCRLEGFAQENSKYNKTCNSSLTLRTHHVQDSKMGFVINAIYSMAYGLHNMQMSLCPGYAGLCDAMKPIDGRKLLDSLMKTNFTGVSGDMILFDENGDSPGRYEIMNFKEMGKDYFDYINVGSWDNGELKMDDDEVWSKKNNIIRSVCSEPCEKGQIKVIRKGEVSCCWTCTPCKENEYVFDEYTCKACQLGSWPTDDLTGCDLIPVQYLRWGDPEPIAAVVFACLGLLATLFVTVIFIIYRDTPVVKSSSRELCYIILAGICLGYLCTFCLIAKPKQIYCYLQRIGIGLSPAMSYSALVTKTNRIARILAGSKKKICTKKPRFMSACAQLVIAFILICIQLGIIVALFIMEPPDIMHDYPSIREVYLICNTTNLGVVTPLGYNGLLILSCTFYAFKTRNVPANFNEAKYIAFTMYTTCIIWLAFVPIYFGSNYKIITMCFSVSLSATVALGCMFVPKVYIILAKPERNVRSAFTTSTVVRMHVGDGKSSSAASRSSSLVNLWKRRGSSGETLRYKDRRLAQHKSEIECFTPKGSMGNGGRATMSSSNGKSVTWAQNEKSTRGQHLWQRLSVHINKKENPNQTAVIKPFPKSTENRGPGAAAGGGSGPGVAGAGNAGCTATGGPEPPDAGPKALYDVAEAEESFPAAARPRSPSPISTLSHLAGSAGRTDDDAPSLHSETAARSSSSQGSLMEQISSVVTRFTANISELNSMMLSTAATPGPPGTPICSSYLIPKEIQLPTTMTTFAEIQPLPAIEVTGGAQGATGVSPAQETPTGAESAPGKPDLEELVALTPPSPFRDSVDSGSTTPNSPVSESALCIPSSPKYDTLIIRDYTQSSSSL
Chain of Metabotropic glutamate receptor 5 (Rattus norvegicus) (P31424 21-1203 limits assumed): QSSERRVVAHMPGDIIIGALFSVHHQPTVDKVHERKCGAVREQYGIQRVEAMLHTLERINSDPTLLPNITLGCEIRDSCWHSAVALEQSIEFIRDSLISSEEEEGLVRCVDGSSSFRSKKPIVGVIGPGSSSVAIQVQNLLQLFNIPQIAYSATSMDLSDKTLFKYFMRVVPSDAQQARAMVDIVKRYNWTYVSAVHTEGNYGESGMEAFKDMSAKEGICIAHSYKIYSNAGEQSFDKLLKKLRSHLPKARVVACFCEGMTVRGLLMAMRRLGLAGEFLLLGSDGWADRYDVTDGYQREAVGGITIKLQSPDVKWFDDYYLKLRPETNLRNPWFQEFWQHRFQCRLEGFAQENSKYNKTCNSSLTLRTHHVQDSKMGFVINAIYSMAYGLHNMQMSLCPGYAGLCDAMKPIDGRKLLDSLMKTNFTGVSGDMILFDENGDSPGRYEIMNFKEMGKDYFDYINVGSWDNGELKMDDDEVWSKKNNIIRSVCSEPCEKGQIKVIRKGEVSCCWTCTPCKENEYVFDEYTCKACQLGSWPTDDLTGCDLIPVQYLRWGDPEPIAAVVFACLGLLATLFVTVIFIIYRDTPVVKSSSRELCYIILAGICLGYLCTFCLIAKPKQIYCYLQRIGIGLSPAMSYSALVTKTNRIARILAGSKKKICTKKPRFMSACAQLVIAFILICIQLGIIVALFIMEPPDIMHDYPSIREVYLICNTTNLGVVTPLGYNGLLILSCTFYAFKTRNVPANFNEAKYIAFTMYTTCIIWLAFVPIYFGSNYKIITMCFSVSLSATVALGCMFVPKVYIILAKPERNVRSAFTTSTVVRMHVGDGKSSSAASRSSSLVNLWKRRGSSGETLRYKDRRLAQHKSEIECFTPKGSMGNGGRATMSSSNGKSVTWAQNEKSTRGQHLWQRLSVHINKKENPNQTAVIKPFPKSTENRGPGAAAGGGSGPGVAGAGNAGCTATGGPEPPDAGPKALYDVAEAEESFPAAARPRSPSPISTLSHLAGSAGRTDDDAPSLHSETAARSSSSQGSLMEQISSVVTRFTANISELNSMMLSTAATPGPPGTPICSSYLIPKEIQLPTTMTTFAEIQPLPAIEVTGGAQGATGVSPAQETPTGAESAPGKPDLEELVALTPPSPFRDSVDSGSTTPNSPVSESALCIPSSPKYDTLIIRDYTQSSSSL

Row | SMILES | Activity [1] [%] | Efficacy [2] [%] | Ratio IC50 [3] | IC50 [4] [nM] | IC50 [5] [nM]
1 | c1ccc(/N=N/c2cccc(/N=N/c3ccccn3)c2)nc1 | 15 | 114 | 2.2 | 4920 | –
2 | Cc1cc(C)c(N)c(C#Cc2cccc(F)c2)n1 [RASEGLURANT] | – | – | – | – | 17
3 | C(#Cc1ccccn1)c1cccc(C#Cc2ccccn2)c1 | – | 114 | – | 430 | –
4 | C(#Cc1ccccn1)c1cccc(/N=N/c2ccccn2)c1 | 9 | 115 | 1.3 | 960 | –
5 | C(#Cc1ccccn1)c1ccc(C#Cc2ccccn2)cc1 | – | 42 | – | 1210 | –
6 | c1ccc(/N=N/c2ccc(/N=N/c3ccccn3)cc2)nc1 | -1 | 19 | 1.2 | 6130 | –
7 | C(#Cc1ccccn1)c1ccc(/N=N\c2ccccn2)cc1 | 15 | 35 | 2.9 | 3090 | –
